Source: article PMC7328899 (Nature cancer, 2020)
Values belong to the compound of their own block, whether it stands above or below them.

What was measured:
SF295 glioma cell line = assay: Viability of SF295 cells with and without MTF1 knockout; type: cell-based, human; settings: for change of drug sensitivity after MTF1 knockout: SF295 cells, CRISPR/Cas9 MTF1 knockout vs control
Outline: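 SF295 glioma cells: wild-type, Cas9 with GFP sgRNA, or Cas9 with MTF1 sgRNAs. Knockout was confirmed by NGS indel assay and loss of MTF1 target gene expression by RNA-seq. Cells were seeded at 2000 cells/well and dosed the next day. CellTiter-Glo viability was normalized to vehicle and reported as the mean of 3 independently treated wells with SD.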

[1] = tested on: LS1034 and REC1 cell lines; assay: Drug synergy/antagonism assays, LS1034 and REC1; type: cell-based, human
Outline: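 LS1034 or REC1 cells received a dose-response matrix of test compound with paclitaxel, and viability was read by CellTiter-Glo. Signals were normalized to the median of DMSO wells on each plate. Bliss synergy scores were estimated across all dose combinations with default baseline correction. The value is the score with highest magnitude across combinations (max synergy).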

OVISE cells = assay: Viability of OVISE cells with and without SLC26A2 knockout; type: cell-based, human; settings: CRISPR/Cas9 SLC26A2 knockout
Outline: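 OVISE cells were grown in RPMI with 10% FBS and used with or without CRISPR/Cas9 SLC26A2 knockout; GFP sgRNA served as the non-targeting control. Indel frequency at the cut sites was checked by NGS. Cells were seeded at 2000 cells/well and dosed the next day. CellTiter-Glo viability was normalized to vehicle and reported as the mean of three independently treated wells with SD.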

LS1034 cells = assay: Tepoxalin drug synergy/antagonism assay, LS1034; type: cell-based, human; settings: LS1034, 5 days, tepoxalin doses above ~5 μM
[2] = tested on: LS1034 colon cancer cell lines with and without ABCB1 knockout
[3] = tested on: ABCB1-expressing cancer cells; assay: Viability of ABCB1-expressing cancer cells; type: cell-based, human; settings: compared with tepoxalin
[4] = tested on: Kuramochi ovarian cancer cell line; assay: Viability of Kuramochi wild type and ABCB1-overexpressing cells; type: cell-based, human; settings: low-expressing, tepoxalin-insensitive cell line (Kuramochi), 8 days
Outline: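 Kuramochi ovarian cancer cells, wild-type or ABCB1-overexpressing, were grown in RPMI with 10% FBS and seeded at 2000 cells/well. Compound was added the next day and cells were treated for 8 days. Viability was read by CellTiter-Glo luminescence, normalized to vehicle, and reported as the mean of 3 independently treated wells with SD.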

[5] = tested on: LS1034 colorectal cancer cells; assay: Cellular viability assay; type: cell-based; settings: Homo sapiens, LS-1034
Outline: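 LS1034 cells were grown in RPMI with 10% heat-inactivated FBS and 1% penicillin-streptomycin, and tested mycoplasma-negative. They were seeded at 2000 cells/well and digitally dispensed with compound the next day. Exposure was 5 days. CellTiter-Glo luminescence was read, replicate wells were averaged and normalized to vehicle, and dose curves were fitted.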

ABCB1 = ABCB1 (Homo sapiens, UniProt P08183); assay: ABCB1 activity assays; type: cell-based; settings: MDR1-MDCK cells; calcein AM and loperamide transport assays
Chain of ABCB1 (P08183 whole entry): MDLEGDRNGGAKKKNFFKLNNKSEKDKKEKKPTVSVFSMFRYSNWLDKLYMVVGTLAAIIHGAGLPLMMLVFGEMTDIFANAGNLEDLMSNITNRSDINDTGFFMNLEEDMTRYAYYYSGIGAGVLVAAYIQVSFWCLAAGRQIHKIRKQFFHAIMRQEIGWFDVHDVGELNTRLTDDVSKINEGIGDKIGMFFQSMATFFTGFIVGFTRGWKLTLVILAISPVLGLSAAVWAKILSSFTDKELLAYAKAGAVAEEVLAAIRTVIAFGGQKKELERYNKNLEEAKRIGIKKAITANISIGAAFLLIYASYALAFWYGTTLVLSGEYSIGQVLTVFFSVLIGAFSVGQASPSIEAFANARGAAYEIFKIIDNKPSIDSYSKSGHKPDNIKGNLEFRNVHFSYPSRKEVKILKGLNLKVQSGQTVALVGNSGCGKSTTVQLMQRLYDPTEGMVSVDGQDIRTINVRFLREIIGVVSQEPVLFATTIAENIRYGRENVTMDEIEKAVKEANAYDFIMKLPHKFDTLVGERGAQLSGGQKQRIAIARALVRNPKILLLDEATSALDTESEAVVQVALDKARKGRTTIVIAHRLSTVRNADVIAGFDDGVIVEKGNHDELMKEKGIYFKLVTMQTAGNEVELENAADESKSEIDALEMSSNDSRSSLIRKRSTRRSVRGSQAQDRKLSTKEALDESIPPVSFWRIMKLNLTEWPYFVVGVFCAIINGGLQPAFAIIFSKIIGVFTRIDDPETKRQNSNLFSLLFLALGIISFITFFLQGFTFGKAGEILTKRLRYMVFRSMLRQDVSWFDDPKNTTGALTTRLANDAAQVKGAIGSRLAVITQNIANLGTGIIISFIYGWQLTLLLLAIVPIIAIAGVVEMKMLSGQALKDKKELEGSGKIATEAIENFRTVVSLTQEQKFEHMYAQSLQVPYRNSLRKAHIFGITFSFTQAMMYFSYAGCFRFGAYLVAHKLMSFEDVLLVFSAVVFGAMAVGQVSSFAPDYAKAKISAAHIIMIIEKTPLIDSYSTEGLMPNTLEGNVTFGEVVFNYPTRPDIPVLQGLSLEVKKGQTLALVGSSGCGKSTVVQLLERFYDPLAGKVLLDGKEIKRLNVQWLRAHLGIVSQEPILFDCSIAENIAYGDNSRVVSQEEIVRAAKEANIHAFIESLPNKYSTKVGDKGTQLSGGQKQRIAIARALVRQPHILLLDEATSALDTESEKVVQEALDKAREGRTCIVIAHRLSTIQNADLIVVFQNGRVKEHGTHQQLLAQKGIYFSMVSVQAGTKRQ
Outline: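 Calcein AM efflux assay: MDR1-MDCK (MDCKII) cells incubated with test compound and calcein AM; fluorescence read-out expressed as percent ABCB1 inhibition, mean of 3 replicates. Transport assay: loperamide added to the apical side of an MDR1-MDCK monolayer and basolateral transport quantified over 60 minutes, with test compound or verapamil positive control.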

PDE3A-SLFN12 = settings: cited from earlier work

Compound: CCN(CC)C(=S)SSC(=S)N(CC)CC [disulfiram]
effect of copper chelator tetrathiomolybdate (TTM) on the increased sensitivity (SF295 glioma cell line; SF295 MTF1 knockout cells, co-treatment with 1 μM TTM): completely reversed | change of drug sensitivity after MTF1 knockout (SF295 glioma cell line): increased sensitivity

Compound: COc1cc2c(cc1OC)CN(CCc1ccc(NC(=O)c3cccc4c(=O)c5cccc(OC)c5[nH]c34)cc1)CC2 [elacridar]
maximum synergy score in combination with paclitaxel [1]: strongly synergistic

Compound: CC(C)C[C@H](NC(=O)[C@H](Cc1ccccc1)NC(=O)c1cnccn1)B(O)O [bortezomib]
change of drug sensitivity after MTF1 knockout (SF295 glioma cell line): did not alter sensitivity

Compound: bis(ethylmaltolato)oxovanadium(IV) [BEOV]
sensitivity of cells after SLC26A2 knockout (OVISE cells): resistant

Compound: O[C@@H](COc1cccc2ncccc12)CN1CCN([C@@H]2c3ccccc3[C@@H]3[C@H](c4ccccc42)C3(F)F)CC1 [zosuquidar]
Bliss synergy in combination with tepoxalin (LS1034 cells): strong antagonism

Compound: Cc1occc(=O)c1[O-].Cc1occc(=O)c1[O-].[O]=[V+2] [BMOV, bis(maltolato)oxovanadium(IV)]
sensitivity of cells after SLC26A2 knockout (OVISE cells): resistant

Compound: COc1cc2c(cc1OC)CN(CCc1ccc(NC(=O)c3cc(OC)c(OC)cc3NC(=O)c3cnc4ccccc4c3)cc1)CC2 [tariquidar]
maximum synergy score in combination with paclitaxel [1]: strongly synergistic

cell permeability [2]: not cell-permeable
Compound: COc1ccc(-n2nc(CCC(=O)O)cc2-c2ccc(Cl)cc2)cc1 [RWJ20142, 3-(5-(4-chlorophenyl)-1-(4-methoxyphenyl)-1H-pyrazol-3-yl)propanoic acid]
inhibition of ABCB1-expressing cancer cells [3]: no inhibition

IC50 [5]: 3.8 µM | ABCB1 inhibition (ABCB1): inhibit ABCB1 at high concentrations
Compound: COc1ccc(-n2nc(CCC(=O)N(C)O)cc2-c2ccc(Cl)cc2)cc1 [tepoxalin]
change of drug sensitivity after ABCB1 overexpression [4]: increased drug sensitivity

Compound: COc1cc2c(cc1OC)-c1c/c(=N\c3c(C)cc(C)cc3C)n(C)c(=O)n1CC2 [trequinsin]
induction of PDE3A-SLFN12 interaction (PDE3A-SLFN12): does not induce PDE3A-SLFN12 interaction
